pEC50: −log10 of the molar value. ≈ marks a conversion by molar mass, not a printed value.
Legend:
KMS-12-BM [1] = test: Antitumor activity against human KMS-12-BM cells xenografted in SCID-bg mouse assessed as tumor growth inhibition at 100 mg/kg, po qd measured twice per week; format: functional; settings: read-out: TGI
Mus musculus [2] = test: In vivo inhibition of pan Pim in SCID-bg mouse xenografted with human KMS-12-BM cells assessed as phosphorylation of BAD peptide at Serine 112 residue at 100 mg/kg, po qd measured at 1 hr post dose relative to control; format: functional; parameters: scale not given: the % may be the effect or the level left
[3] = Fraction unbound in mouse plasma; format: ADME, cell-free
Mus musculus [4] = test: In vivo inhibition of pan Pim in SCID-bg mouse xenografted with human KMS-12-BM cells assessed as phosphorylation of BAD peptide at Serine 112 residue at 100 mg/kg, po qd measured at 12 hrs post dose relative to control; format: functional; parameters: scale not given: the % may be the effect or the level left
KMS-12-BM [5] = test: Antitumor activity against human KMS-12-BM cells xenografted in SCID-bg mouse assessed as tumor growth inhibition at 25 mg/kg, po qd measured twice per week; format: functional; settings: read-out: TGI
[6] = Volume of distribution at steady state in rat at 2 mg/kg, iv or 5 mg/kg, po; format: ADME, organism-based; settings: in vivo, read-out: Vdss
[7] = molecular target: T1, Mitogen-activated protein kinase 12 (Homo sapiens) (UniProt P53778); test: Inhibition of full length human p38-gamma expressed in bacterial system assessed as remaining enzyme activity at 1 uM by KINOMEScan assay relative to control
T1 sequence (whole entry): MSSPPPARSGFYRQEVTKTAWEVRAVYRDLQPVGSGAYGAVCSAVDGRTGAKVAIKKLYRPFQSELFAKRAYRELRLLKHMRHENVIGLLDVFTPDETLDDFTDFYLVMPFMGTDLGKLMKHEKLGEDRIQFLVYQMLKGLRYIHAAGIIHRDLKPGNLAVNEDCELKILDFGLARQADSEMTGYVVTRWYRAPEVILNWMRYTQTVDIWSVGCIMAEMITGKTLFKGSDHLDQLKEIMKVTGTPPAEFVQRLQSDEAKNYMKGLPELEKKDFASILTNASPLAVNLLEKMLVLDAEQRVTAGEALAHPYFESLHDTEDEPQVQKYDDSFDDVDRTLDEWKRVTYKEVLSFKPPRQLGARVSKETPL

Mus musculus [8] = test: In vivo inhibition of pan Pim in SCID-bg mouse xenografted with human KMS-12-BM cells assessed as phosphorylation of BAD peptide at Serine 112 residue at 50 mg/kg, po qd measured at 4 hrs post dose relative to control; format: functional; parameters: scale not given: the % may be the effect or the level left
KMS-12-BM [9] = test: Antitumor activity against human KMS-12-BM cells xenografted in SCID-bg mouse assessed as tumor growth inhibition at 10 mg/kg, po qd measured twice per week; format: functional; settings: read-out: TGI
Mus musculus [10] = test: In vivo inhibition of pan Pim in SCID-bg mouse xenografted with human KMS-12-BM cells assessed as phosphorylation of BAD peptide at Serine 112 residue at 10 mg/kg, po qd measured at 8 hrs post dose relative to control; format: functional; parameters: scale not given: the % may be the effect or the level left
Mus musculus [11] = test: In vivo inhibition of pan Pim in SCID-bg mouse xenografted with human KMS-12-BM cells assessed as phosphorylation of BAD peptide at Serine 112 residue at 50 mg/kg, po qd measured at 8 hrs post dose relative to control; format: functional; parameters: scale not given: the % may be the effect or the level left
[12] = molecular target: Dual specificity protein kinase CLK4 (Homo sapiens) (UniProt Q9HAZ1); test: Inhibition of human CLK4 (135 to 481 residues) expressed in bacterial system assessed as remaining enzyme activity at 1 uM by KINOMEScan assay relative to control
[13] = Volume of distribution at steady state in dog at 0.3 mg/kg, iv; format: ADME, organism-based, Canis lupus familiaris; settings: in vivo, read-out: Vdss
KMS-12-BM [14] = test: Antitumor activity against human KMS-12-BM cells xenografted in SCID-bg mouse assessed as tumor growth inhibition at 50 mg/kg, po qd measured twice per week; format: functional; settings: read-out: TGI
Mus musculus [15] = test: In vivo inhibition of pan Pim in SCID-bg mouse xenografted with human KMS-12-BM cells assessed as phosphorylation of BAD peptide at Serine 112 residue at 100 mg/kg, po qd measured at 8 hrs post dose relative to control; format: functional; parameters: scale not given: the % may be the effect or the level left
Mus musculus [16] = test: In vivo inhibition of pan Pim in SCID-bg mouse xenografted with human KMS-12-BM cells assessed as phosphorylation of BAD peptide at Serine 112 residue at 10 mg/kg, po qd measured at 1 hr post dose relative to control; format: functional; parameters: scale not given: the % may be the effect or the level left
Mus musculus [17] = test: In vivo inhibition of pan Pim in SCID-bg mouse xenografted with human KMS-12-BM cells assessed as phosphorylation of BAD peptide at Serine 112 residue at 50 mg/kg, po qd measured at 1 hr post dose relative to control; format: functional; parameters: scale not given: the % may be the effect or the level left
Mus musculus [18] = test: In vivo inhibition of pan Pim in SCID-bg mouse xenografted with human KMS-12-BM cells assessed as phosphorylation of BAD peptide at Serine 112 residue at 25 mg/kg, po qd measured at 1 hr post dose relative to control; format: functional; parameters: scale not given: the % may be the effect or the level left
[19] = molecular target: Dual specificity tyrosine-phosphorylation-regulated kinase 1A (Homo sapiens) (UniProt Q13627); test: Inhibition of human DYRK1A (129 to 509 residues) expressed in mammalian system assessed as remaining enzyme activity at 1 uM by KINOMEScan assay relative to control
[20] = Aqueous solubility of the compound in PBS at pH 7.4 after 1 hr by LC/MS analysis; format: physicochemical
Summary of the method: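 The compound was dried down from DMSO and taken up in 1x PBS (pH 7.4) or FaSIF (pH 6.8). Samples were shaken 1 h, equilibrated at RT for 72 h, then centrifuged.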

Mus musculus [21] = test: In vivo inhibition of pan Pim in SCID-bg mouse xenografted with human KMS-12-BM cells assessed as plasma concentration required for reduction of BAD peptide phosphorylation at Serine 112 residue at 10 to 100 mg/kg, po qd measured after 1 to 24 hrs post dose; format: functional, organism-based
[22] = Apparent permeability in pig LLC-PK1 cells; format: ADME, cell-based, Sus scrofa
[23] = Aqueous solubility of the compound in FaSIF at pH 6.8 after 1 hr by LC/MS analysis
Mus musculus [24] = test: In vivo inhibition of pan Pim in SCID-bg mouse xenografted with human KMS-12-BM cells assessed as phosphorylation of BAD peptide at Serine 112 residue at 25 mg/kg, po qd measured at 12 hrs post dose relative to control; format: functional; parameters: scale not given: the % may be the effect or the level left
Bos taurus = species: Bos taurus; test: Inhibition of bovine I1-receptor assessed as remaining enzyme activity at 10 uM relative to untreated control
Mus musculus [25] = test: In vivo inhibition of pan Pim in SCID-bg mouse xenografted with human KMS-12-BM cells assessed as phosphorylation of BAD peptide at Serine 112 residue at 10 mg/kg, po qd measured at 4 hrs post dose relative to control; format: functional; parameters: scale not given: the % may be the effect or the level left
Mus musculus [26] = test: In vivo inhibition of pan Pim in SCID-bg mouse xenografted with human KMS-12-BM cells assessed as phosphorylation of BAD peptide at Serine 112 residue at 100 mg/kg, po qd measured at 24 hrs post dose relative to control; format: functional; parameters: scale not given: the % may be the effect or the level left
KMS-12-BM [27] = test: Antitumor activity against human KMS-12-BM cells xenografted in po dosed SCID-bg mouse assessed as tumor growth inhibition administered once daily measured twice per week; format: functional, organism-based

Dual specificity protein kinase CLK4 (Homo sapiens), sequence (Q9HAZ1 whole entry, looked up, the tested form may be a part): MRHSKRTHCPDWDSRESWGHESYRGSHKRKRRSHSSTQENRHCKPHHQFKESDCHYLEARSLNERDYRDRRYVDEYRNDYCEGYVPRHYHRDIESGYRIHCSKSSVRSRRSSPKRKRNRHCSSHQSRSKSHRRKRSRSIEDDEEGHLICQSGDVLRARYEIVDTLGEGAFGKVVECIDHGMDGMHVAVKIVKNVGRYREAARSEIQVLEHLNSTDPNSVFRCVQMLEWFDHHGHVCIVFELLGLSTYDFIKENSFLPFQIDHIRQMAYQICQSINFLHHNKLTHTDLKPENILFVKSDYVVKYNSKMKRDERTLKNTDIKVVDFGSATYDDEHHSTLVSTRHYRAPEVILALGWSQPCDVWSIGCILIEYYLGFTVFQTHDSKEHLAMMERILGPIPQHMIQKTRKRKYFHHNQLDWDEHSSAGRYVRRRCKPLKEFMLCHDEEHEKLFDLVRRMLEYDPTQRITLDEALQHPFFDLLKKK

Cp(f) [3]: 21.4 nM
Vd [6]: 1.5 L/kg
Activity [7]: 0.9%
Activity [12]: 0.2%
Vd [13]: 1 L/kg
Activity [19]: 6%
solubility at 1 h [20]: 60 µM (≈ 21.9 µg/mL)
pEC50 (Mus musculus [21]): 6.60
Papp [22]: 44 ×10⁻⁶ cm/s
solubility at 1 h [23]: 104 µM (≈ 38 µg/mL)
Activity (Bos taurus): < 10%
SMILES: C[C@H]1NC(=O)c2cc(-c3cccc4c(=O)n(C)c(NC(C)(C)C)nc34)[nH]c21
inhibition in vivo at 100 mg/kg (KMS-12-BM [1]): 95%
Activity (Mus musculus [2]): 61%
Activity (Mus musculus [4]): 66%
inhibition in vivo at 25 mg/kg (KMS-12-BM [5]): 65%
Activity (Mus musculus [8]): 66%
inhibition in vivo at 10 mg/kg (KMS-12-BM [9]): 30%
Activity (Mus musculus [10]): 41%
Activity (Mus musculus [11]): 85%
inhibition in vivo at 50 mg/kg (KMS-12-BM [14]): 93%
Activity (Mus musculus [15]): 70%
Activity (Mus musculus [16]): 52%
Activity (Mus musculus [17]): 61%
Activity (Mus musculus [18]): 60%
Activity (Mus musculus [24]): 37%
Activity (Mus musculus [25]): 50%
Activity (Mus musculus [26]): 21%
TGI (KMS-12-BM [27]): Dose-dependent effect
